# Hits are enriched below; roughly 11% of the tested compounds scored in any of these assays.
# M1 ag: M1 muscarinic receptor agonists, primary screen, CHO-M1 cells, Fluo-4 calcium, agonist mode | Fluo-4 calcium fluorescence; active compounds read high | hit rate 3% among 64,000 | B-score at 10 µM | Muscarinic acetylcholine receptor M1 | AID 626, 2007;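 active means fluorescence rise, raw or as B-score row- and column-corrected plate score, outside the 99.7% band of its plate's samples, either direction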
# RORA act: activators of orphan receptor RORA, primary screen, cell-based, luminescence | hit rate 1.5% among 65,000 | AID 560, 2006 | activation, % at 10 µM | CHO-K1 Gal4-RORA LBD luciferase reporter; percent increase over mock-subtracted basal signal | Nuclear receptor ROR-alpha (Homo sapiens), P35398;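 active means activation above the mean of all tested compounds plus 3 SD, cut at about 49% in these data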;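 further: 0% = DMSO-treated RORA cells and 100% = added signal equal to DMSO minus mock-transfected cells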
# mHtt clearance: clearance of mutant huntingtin inclusions, primary screen, imaging, HeLa Exon1htt(103Q)mCFP, confocal imaging | aggregate imaging; zero = plate's median compound well | inhibition, % at 1.5 µM | hit rate 0.42% among 47,000 | AID 853, 2007;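 active means inhibition of aggregate fluorescence above about 70%, also judged a hit by eye on the cell image, limit read from the data, passing the limit was not always enough; inconclusive means no rule stated for this call; inactive means not judged a hit on image review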;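 further: cells exposed to compound for three days before fixation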
# SF1 activator: activators of human SF-1, primary screen, cell-based, CHO-K1, Gal4-SF-1 LBD, luciferase luminescence; Steroidogenic factor 1 (Homo sapiens), Q13285; CHO-K1 Gal4-SF-1 LBD luciferase reporter; % increase over DMSO SF-1-specific signal; activation, % at 10 µM; hit rate 1.9% among 65,000; AID 522, 2006;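 active means activation above the mean activation of all tested compounds plus 3 SD, cut at about 50% in these data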
#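 Assay system: CHO-K1 cells co-transfected with Gal4 DBD–human SF-1 LBD, 5xGal4 luciferase reporter / Input: 4,000 cells per well / Incubation: 20 h compound exposure at 37 °C after 1 h cell settling / Detection: SteadyLite luciferase luminescence / Control set: DMSO negative control and −SF1 background wells / Replication: one test per compound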
# D1 allo mod: D1 CRE-luciferase signal change, two-sided – cell-based, HEK293 D1, dopamine EC30, D1 allosteric modulator project, primary screen. D(1A) dopamine receptor (Homo sapiens), P21728. dopamine EC30 potentiation; actives deviate in either direction. B-score at 10 µM. hit rate 5.9% among 58,000;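 active means luminescence count or its row- and column-corrected plate score outside the 99.7% band of the plate's sample wells, on either side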
# M1 antag: antagonists of rat M1 muscarinic receptor; Muscarinic acetylcholine receptor M1 (Rattus norvegicus), P08482; CHO-M1 cells, Fluo-4 calcium, ACh EC80 antagonist mode; active compounds read low; B-score at 10 µM; hit rate 3.4% among 64,000; AID 628, 2007;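 active means calcium fluorescence response, raw or row-and-column corrected B-score, differing from the plate sample mean either way at a set confidence level, mostly lower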
# Target sequence (P08482 whole entry, looked up): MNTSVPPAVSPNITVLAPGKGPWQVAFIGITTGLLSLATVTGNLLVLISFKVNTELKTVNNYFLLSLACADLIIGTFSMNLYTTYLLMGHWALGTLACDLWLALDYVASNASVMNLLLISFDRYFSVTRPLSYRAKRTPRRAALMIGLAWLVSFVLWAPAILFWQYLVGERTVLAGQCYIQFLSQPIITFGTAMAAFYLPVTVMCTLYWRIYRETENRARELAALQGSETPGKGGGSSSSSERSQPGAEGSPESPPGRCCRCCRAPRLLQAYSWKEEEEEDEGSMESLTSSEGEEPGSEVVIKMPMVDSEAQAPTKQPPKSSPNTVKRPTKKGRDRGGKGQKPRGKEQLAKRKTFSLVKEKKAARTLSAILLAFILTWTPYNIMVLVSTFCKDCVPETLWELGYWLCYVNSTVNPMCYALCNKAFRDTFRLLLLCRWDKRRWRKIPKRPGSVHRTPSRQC
# D1 mod confirm: D1 receptor positive allosteric modulators, retest, confirmation, cell-based, HEK293 D1, CRE-luciferase, duplicate; shares compounds with D1 allo mod; hit rate 88% among 2,200; AID 642, 2007; dopamine EC30 potentiation; active compounds read high; luminescence at 10 µM;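 active means luminescence in either of two replicates above the same-plate mean plus 3 SD of the low-dose dopamine control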
# D1 ag no DA: D1 receptor agonism without dopamine, confirmation, mechanism study for D1 allosteric modulator project, cell-based, HEK293 D1, CRE-luciferase, secondary assay 1 | shares compounds with D1 allo mod | luminescence, no dopamine; active compounds read high | luminescence at 10 µM | hit rate 0.8% among 1,900; in the data active means luminescence above about 3900
# Isoprot counter: counter-screen for D1 modulators: isoproterenol response in HEK293 cells; shares compounds with D1 allo mod; HEK293 D1 CRE-luciferase, isoproterenol EC30 counter-screen; calls only at 10 µM; hit rate 63% among 2,200;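 active means luminescence in either replicate above plate mean of wells with a partly effective reference agonist dose plus 3 SD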;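 further: isoproterenol raises cAMP through native beta-adrenoceptor Gs so signal bypasses D1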
# * = called active by the depositor; i = inactive; ? = inconclusive; . = not tested or not shown; + = active, no number.
SMILES,M1 ag,RORA act,mHtt clearance,SF1 activator,D1 allo mod,M1 antag,D1 mod confirm,D1 ag no DA,Isoprot counter
Cc1ccc2nc3c(cc(C#N)c(=O)n3CCN3CCOCC3)c(=O)n2c1,.,-3.1,.,-1.0,-1.46,.,.,.,.
CCOC(=O)CNC(=O)CSc1ncnc2c1cnn2-c1ccccc1,-1.19,29.0,1.5,-23.7,-0.863,-0.936,.,.,.
CCn1c(N2CCN(CC(=O)c3c(C)n(C)c4ccccc34)CC2)nc2c1c(=O)[nH]c(=O)n2C,-0.0283,-7.6,41.4,3.6,3.55*,-1.63,8636*,1416,+
CCCCCCn1c(SCCCC)nc2c1c(=O)[nH]c(=O)n2C,0.0615,-23.2,47.8,2.7,10.9*,-0.379,26000*,1732,+
C=CCN1CN(S(=O)(=O)c2cccs2)c2nc3ccccc3nc21,-0.682,15.7,.,-1.5,6.04*,0.0396,14144*,1432,+
COc1ccc(C(c2nnnn2Cc2cccs2)N2CCN(c3ccccc3F)CC2)cc1OC (configuration not stated),-0.0308,6.2,.,-3.3,3.07*,-0.167,6372,1596,i
Nc1nc(-c2ccco2)nc(N2CCCCC2)n1,0.508,1.8,.,5.6,10.1*,-0.215,14860*,.,+
O=S(=O)(c1cccc(Cl)c1Cl)N1CCCCC1,-0.648,-21.7,.,-17.2,0.067,0.324,.,.,.
CC(=O)OCn1nnc2ccccc2c1=O,0.516,8.4,-100.0,-0.8,0.185,0.424,.,.,.
CC(C)(C)c1csc(N(CCC#N)CCC#N)n1,0.154,0.1,.,-8.2,0.207,0.447,.,.,.
COc1ccc(C2=NOC(C(=O)NC3CCCCC3)C2)cc1OC (configuration not stated),-0.27,1.1,-12.1,7.2,4.57*,-0.134,14608*,1788,i
CC(Sc1nc(N2CCOCC2)c2c(c1C#N)CC(C)(C)OC2)C(=O)Nc1ccccc1 (configuration not stated),0.0744,30.8,-43.1,47.6,5.22*,0.0418,9724*,1700,+
COc1ccc2[nH]c(=O)c(CNc3cccc(C)c3)cc2c1,.,.,16.4,.,.,.,.,.,.
CC1=CC(C)(C)N=C(NC#N)N1,.,-3.7,.,1.4,3.76*,.,9044*,1768,i
O=C(c1ccccc1)N1CCCOC1c1ccccc1 (configuration not stated),0.17,-17.9,-8.4,-2.1,-0.0945,0.321,.,.,.
Cn1c(-c2ccc3c(c2)OCO3)cnc1N,0.516,0.1,-37.2,-4.8,-1.15,-0.517,.,.,.
CCOC(=O)C1C(=O)Nc2nc3ccccc3n2C1C(C)C (configuration not stated),-0.677,-16.1,-0.9,-8.3,0.519,-0.284,.,.,.
COc1ccc(C2=NOC(C(=O)Nc3ccc(C(C)=O)cc3)C2)cc1OC (configuration not stated),0.0249,39.1,35.0,38.2,4.97*,0.259,8288*,.,+
CCCc1cc2c(c(NC(C)=O)n1)c(=O)oc1ccccc12,-0.0704,5.0,-124.9,-1.0,7.87*,-0.0793,21272*,1716,+
CC1CCN(c2nc(-c3ccccc3)c(C#N)c(=O)[nH]2)CC1,-1.33,-4.2,.,-2.0,.,0.15,.,.,.
CC1Cc2ccccc2N1C(=O)CSc1nc2cc3c(cc2cc1C#N)OCO3 (configuration not stated),-1.04,-11.1,-96.9,-22.3,5.09*,0.906,13756*,1776,+
COc1ccc(C2=Nn3c(nnc3-c3ccccc3)SC2)cc1OC,-0.561,11.9,.,41.8,29*,0.563,21404*,.,+
COc1ccc(-c2ccc(SCC(=O)NCc3ccco3)nn2)cc1OC,-0.02,15.4,.,-0.5,15*,-0.528,17224*,.,+
Cc1cc(NC(=O)C(C)C)ncc1NC(=O)c1cccc(F)c1,-0.937,3.3,-19.0,-1.8,0.145,-0.0877,.,.,.
Cc1nnc(SC(C)C(=O)Nc2ccc3c(c2)OCCO3)s1 (configuration not stated),-0.483,21.1,15.1,7.5,-0.718,1.19,.,.,.
SMILES,M1 ag,RORA act,mHtt clearance,SF1 activator,D1 allo mod,M1 antag,D1 mod confirm,D1 ag no DA,Isoprot counter
FC(F)(F)c1cccc(-c2ccc(-c3csnn3)o2)c1,-0.00337,7.5,21.6,7.8,24.4*,-0.00594,5424,1700,i
CCOC(=O)Cc1csc(NC(=O)c2ccc(S(=O)(=O)N3CCCC3)cc2)n1,-0.517,-5.3,.,-2.3,0.0837,-0.624,.,.,.
O=C(CSc1ccccc1C(=O)NCCCN1CCCC1=O)NCc1ccco1,-0.00479,-6.3,-50.0,-9.5,-0.599,0.0155,.,.,.
O=C(NCCCO)NC12CC3CC(CC(C3)C1)C2,.,.,13.8,.,.,.,.,.,.
CCOC(=O)c1cc(CC)sc1NC(=O)COC,-0.674,26.1,0.5,-0.4,11.9*,-1.64,17728*,1632,+
Cc1ccc(CN(c2ccc(C(=O)Nc3cccnc3)cc2)S(C)(=O)=O)cc1,.,.,6.2,.,.,.,.,.,.
CCn1cc(C(=O)OCc2ccccc2)c(=O)c2ccc(C)nc21,1.21,21.2,-18.6,0.3,5.85*,-0.0968,9156*,1600,i
CCOC(=O)c1ccccc1NC(=O)c1cn(CC)c2nc(C)ccc2c1=O,0.964,-24.3,.,-6.6,4.95*,-0.327,4076,892,i
COc1ccc(CNc2ccc(S(N)(=O)=O)cc2)c(OC)c1OC,0.791,-21.0,23.1,1.3,5.34*,-0.584,7284*,1472,+
COc1ccc(-c2cc(C(F)(F)F)nc(SCC(=O)NCc3ccco3)n2)cc1OC,-0.672,-10.4,-60.2,-23.7,13.1*,0.437,18992*,1868,+
CCOC(=O)c1c(C)nc(-c2ccccc2)nc1N,0.455,51.1*,-28.6,58.5*,4.07*,0.632,8680*,1600,+
CCCSc1nc2c(c(=O)[nH]c(=O)n2C)n1Cc1ccc(C)cc1,0.0239,25.2,-34.1,-2.3,-0.0681,-0.187,.,.,.
CCc1ccc(N(CC(=O)NC2CCCC2)S(=O)(=O)c2c(C)noc2C)cc1,-0.0237,-7.3,.,9.9,0.0411,-0.271,.,.,.
CCCCn1c(NC(C)CC)nc2c1c(=O)[nH]c(=O)n2C (configuration not stated),0.795,-5.1,32.5,-8.9,11*,0.633,21532*,1912,+
CCn1cc(C(=O)OCc2cccc(Br)c2)c(=O)c2ccc(C)nc21,0.424,9.6,17.5,-6.3,6.6*,-0.806,14972*,1524,+

# High-throughput results as filed in PubChem.
